ChEMBL document CHEMBL4308843, “Identification of ABX-1431, a Selective Inhibitor of Monoacylglycerol Lipase and Clinical Candidate for Treatment of Neurological Disorders” (J Med Chem, 2018)
Activity calls are given as the source filed them. The calls are words filed in the database; no cut-off is given here.

Target: T1, Monoglyceride lipase (Mus musculus, UniProt O35678)
T1 sequence (O35678 whole entry): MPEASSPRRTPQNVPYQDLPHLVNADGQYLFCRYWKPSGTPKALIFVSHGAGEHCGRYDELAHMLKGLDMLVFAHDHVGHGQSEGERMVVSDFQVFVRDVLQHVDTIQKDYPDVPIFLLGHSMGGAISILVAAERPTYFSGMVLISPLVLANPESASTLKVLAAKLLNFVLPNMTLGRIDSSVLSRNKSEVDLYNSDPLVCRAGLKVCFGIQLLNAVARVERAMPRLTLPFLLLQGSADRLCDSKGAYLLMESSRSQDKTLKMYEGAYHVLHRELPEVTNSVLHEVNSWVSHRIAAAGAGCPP
Assay: Inhibition of MGLL derived from mouse brain homogenates preincubated for 30 mins followed by JW912 addition after 30 mins by gel-based ABPP assay
Assay type: tissue-based
Settings: not given

IC50 [µM]	Structure (SMILES)
0.017	O=C(OC(C(F)(F)F)C(F)(F)F)N1CCN(Cc2ccc(C(F)(F)F)cc2N2CC3COCC3C2)CC1 (centres undefined)
0.12	O=C(OC(C(F)(F)F)C(F)(F)F)N1CCN(Cc2ccc(Cl)cc2N2CCCCC2)CC1
0.008	O=C(OC(C(F)(F)F)C(F)(F)F)N1CCN(Cc2ccc(C(F)(F)F)cc2N2CC[C@@H](O)C2)CC1
0.066	O=C(OC(C(F)(F)F)C(F)(F)F)N1CCN(Cc2ccc(Cl)cc2N2CC[C@H]3CCCN3C2)CC1

The next lines start with the molecule.

Structure (SMILES)	IC50 [µM]
O=C(OC(C(F)(F)F)C(F)(F)F)N1CCN(Cc2ccc(C(F)(F)F)cc2N2CCC3(CCOCC3)C2)CC1	0.024
C#Cc1ccc(CN2CCN(C(=O)OC(C(F)(F)F)C(F)(F)F)CC2)c(N2CCCC2)c1	0.159
O=C(OC(C(F)(F)F)C(F)(F)F)N1CCN(Cc2ccc(C(F)(F)F)cc2N2CCCCC2)CC1	0.13
O=C(OC(C(F)(F)F)C(F)(F)F)N1CCN(Cc2ccc(C(F)(F)F)cc2N2CC[C@H](O)C2)CC1	0.015
CN1CC2CN(c3cc(C(F)(F)F)ccc3CN3CCN(C(=O)OC(C(F)(F)F)C(F)(F)F)CC3)CC2C1 (centres undefined)	0.239

Target: T2, Platelet-activating factor acetylhydrolase (Homo sapiens, UniProt Q13093)
T2 sequence (Q13093 whole entry): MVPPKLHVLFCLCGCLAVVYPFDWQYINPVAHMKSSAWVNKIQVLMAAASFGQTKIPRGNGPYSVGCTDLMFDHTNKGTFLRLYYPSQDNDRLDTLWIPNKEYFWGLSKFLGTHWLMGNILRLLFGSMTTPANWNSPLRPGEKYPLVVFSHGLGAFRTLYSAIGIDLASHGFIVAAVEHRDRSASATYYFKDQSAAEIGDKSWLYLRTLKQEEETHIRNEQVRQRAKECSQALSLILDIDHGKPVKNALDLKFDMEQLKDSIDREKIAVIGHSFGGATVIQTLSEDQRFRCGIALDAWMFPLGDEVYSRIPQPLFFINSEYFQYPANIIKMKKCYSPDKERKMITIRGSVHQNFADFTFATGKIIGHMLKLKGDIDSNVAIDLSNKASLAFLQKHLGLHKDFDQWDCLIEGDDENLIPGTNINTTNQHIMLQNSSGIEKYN
Assay: Inhibition of PLA2G7 derived from human PC3 cell lysates preincubated for 30 mins followed by JW912 addition after 30 mins by gel-based ABPP assay
Assay type: subcellular, Lysate
Settings: not given

IC50 [µM]	Structure (SMILES)
> 10	O=C(OC(C(F)(F)F)C(F)(F)F)N1CCN(Cc2ccc(Cl)cc2N2CCCCC2)CC1
> 10	O=C(OC(C(F)(F)F)C(F)(F)F)N1CCN(Cc2cc(Cl)ccc2N2CCOCC2)CC1
> 10	O=C(OC(C(F)(F)F)C(F)(F)F)N1CCN(Cc2c(Cl)cccc2N2CCOCC2)CC1
> 10	Cc1cc(Cl)ccc1C(c1ccc(Cl)cc1C)N1CCN(C(=O)OC(C(F)(F)F)C(F)(F)F)CC1

The remaining lines, values behind:

Structure (SMILES)	IC50 [µM]
O=C(OC(C(F)(F)F)C(F)(F)F)N1CCN(Cc2ccc(C(F)(F)F)cc2N2CCC3(CCOCC3)C2)CC1	> 1
O=C(OC(C(F)(F)F)C(F)(F)F)N1CCN(Cc2ccc(C(F)(F)F)cc2N2C[C@H]3CC[C@@H](C2)O3)CC1	> 1
O=C(OC(C(F)(F)F)C(F)(F)F)N1CCN(C(c2ccc(Cl)cc2)c2ccc(Cl)cc2)CC1	> 1
O=C(OC(C(F)(F)F)C(F)(F)F)N1CCN(Cc2ccc(C(F)(F)F)cc2N2[C@@H]3CC[C@H]2COC3)CC1	> 1

Target: T3, Monoacylglycerol lipase ABHD6 (Homo sapiens, UniProt Q9BV23)
T3 sequence (Q9BV23 whole entry): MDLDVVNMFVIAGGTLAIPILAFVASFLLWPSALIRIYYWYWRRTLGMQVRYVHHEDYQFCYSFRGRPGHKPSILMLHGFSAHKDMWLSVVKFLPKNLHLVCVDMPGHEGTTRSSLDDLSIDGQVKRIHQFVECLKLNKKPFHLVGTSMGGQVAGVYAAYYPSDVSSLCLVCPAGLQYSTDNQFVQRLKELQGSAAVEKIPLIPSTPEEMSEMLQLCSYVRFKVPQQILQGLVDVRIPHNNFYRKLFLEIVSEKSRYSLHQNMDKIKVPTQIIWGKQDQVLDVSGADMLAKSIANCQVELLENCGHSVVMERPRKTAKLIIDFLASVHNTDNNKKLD
Assay: Inhibition of ABHD6 derived from human PC3 cell lysates preincubated for 30 mins followed by JW912 addition after 30 mins by gel-based ABPP assay
Assay type: subcellular, Lysate
Settings: not given

IC50 [µM]	Structure (SMILES)
> 10	O=C(OC(C(F)(F)F)C(F)(F)F)N1CCN(Cc2cc(Cl)ccc2N2CCOCC2)CC1
> 10	Cc1cc(Cl)ccc1C(c1ccc(Cl)cc1C)N1CCN(C(=O)OC(C(F)(F)F)C(F)(F)F)CC1

Test system: not listed separately
Assay: Intrinsic clearance in human liver microsomes
Assay type: ADME, Microsome
Settings: read-out: CLH

microsomal CLint [µL/min/mg]	Structure (SMILES)
34	O=C(OC(C(F)(F)F)C(F)(F)F)N1CCN(Cc2ccc(Cl)cc2N2CCCC2)CC1
24	O=C(OC(C(F)(F)F)C(F)(F)F)N1CCN(Cc2ccc(C(F)(F)F)cc2N2CCOCC2)CC1

Continued, molecule first:

Structure (SMILES)	microsomal CLint [µL/min/mg]
O=C(OC(C(F)(F)F)C(F)(F)F)N1CCN(Cc2ccc(Cl)cc2N2CCOCC2)CC1	45
O=C(OC(C(F)(F)F)C(F)(F)F)N1CCN(Cc2cccc(Cl)c2N2CCOCC2)CC1	76

Test system: Mus musculus
Assay: In-vivo inhibition of MGLL in ICR mouse brain assessed as target engagement at 5 mg/kg, po measured 4 hrs post dose by gel-based ABPP assay relative to control
Assay type: functional
Parameters: scale not given: the % may be the effect or the level left
Settings: not given
Procedure, shortened: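 Mice received a single 5 mg/kg oral gavage dose. Whole brains were collected 4 h post-dose and target engagement was read by gel-based ABPP with FP-Rh probe.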

Structure (SMILES)	Activity
O=C(OC(C(F)(F)F)C(F)(F)F)N1CCN(Cc2ccc(C(F)(F)F)cc2N2CCC3(CCOCC3)C2)CC1	75%
O=C(OC(C(F)(F)F)C(F)(F)F)N1CCN(Cc2ccc(C(F)(F)F)cc2N2CC3COCC3C2)CC1 (centres undefined)	25%
O=C(OC(C(F)(F)F)C(F)(F)F)N1CCN(Cc2ccc(C(F)(F)F)cc2N2CC[C@@H](O)C2)CC1	100%
O=C(OC(C(F)(F)F)C(F)(F)F)N1CCN(Cc2ccc(C(F)(F)F)cc2N2C[C@H]3CC[C@@H](C2)O3)CC1	100%
O=C(OC(C(F)(F)F)C(F)(F)F)N1CCN(Cc2ccc(C(F)(F)F)cc2N2[C@@H]3CC[C@H]2COC3)CC1	100%
O=C(OC(C(F)(F)F)C(F)(F)F)N1CCN(Cc2ccc(Cl)cc2N2CC3CCC(C2)O3)CC1	100%
O=C(OC(C(F)(F)F)C(F)(F)F)N1CCN(Cc2ccc(Cl)cc2N2CCN(CCF)CC2)CC1	75%
O=C(OC(C(F)(F)F)C(F)(F)F)N1CCN(Cc2ccc(Cl)cc2N2CC[C@H]3CCCN3C2)CC1	50%
O=C(OC(C(F)(F)F)C(F)(F)F)N1CCN(Cc2ccc(C(F)(F)F)cc2N2CC[C@H](O)C2)CC1	75%
CN1CC2CN(c3cc(C(F)(F)F)ccc3CN3CCN(C(=O)OC(C(F)(F)F)C(F)(F)F)CC3)CC2C1 (centres undefined)	inactive
O=C(OC(C(F)(F)F)C(F)(F)F)N1CCN(Cc2ccc(C(F)(F)F)cc2N2CCOCC2)CC1	100%
